ChEMBL document CHEMBL5096187, “Efficient Synthesis and Bioevaluation of Novel Dual Tubulin/Histone Deacetylase 3 Inhibitors as Potential Anticancer Agents” (J Med Chem, 2021)

Tests used:
[1] = Antiproliferative activity against human YCC3/7 cells assessed as inhibition of cell viability; format: functional, cell-based
Tubulin (Sus scrofa) = Tubulin (Sus scrofa) (UniProt P02554+P02550); assay: Inhibition of pig brain tubulin polymerization at 10 uM measured after 20 mins by spectrometric method relative to control
Procedure, shortened: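 Pig brain tubulin was purified by three assembly/disassembly cycles and then phosphocellulose chromatography. Compound at 10 μM in PEM buffer with 1 mM GTP and 5% glycerol at 37 °C. Polymerization followed at 340 nm; inhibition taken at 20 min versus vehicle control.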

B16-F10 = assay: Antiproliferative activity against mouse B16-F10 cells assessed as inhibition of cell viability measured for 48 hrs by microplate reader based MTT assay; format: functional; details: B16-F10, 48 h
Procedure, shortened: (§1)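 Cells grown in RPMI-1640 with 10% FBS and seeded at 5000 cells/well. After overnight attachment, compound was added in medium with 0.1% DMSO for 48 h at 37 °C. Read-out was MTT for HCT-116, B16-F10 and A549, and CCK-8 for Jurkat (0.5 mg/mL, 4 h), with absorbance at 570 nm. IC50 from nonlinear regression; at least three independent experiments.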

Histone deacetylase 1 = Histone deacetylase 1 (Homo sapiens, UniProt Q13547); assay: Inhibition of full length recombinant human HDAC1 (1 to 482 residues) expressed in Baculovirus system using Ac-Leu-Gly-Lys (Ac)-AMC as substrate pretreated for 5 mins followed by substrate addition and measured after 30 mins
Histone deacetylase 3 = Histone deacetylase 3 (Homo sapiens, UniProt O15379); assay: Inhibition of recombinant HDAC3 (unknown origin) using Ac-Leu-Gly-Lys (Ac)-AMC as substrate pretreated for 5 mins followed by substrate addition and measured after 30 mins
HCT-116 = assay: Antiproliferative activity against human HCT-116 cells assessed as inhibition of cell viability measured for 48 hrs by microplate reader based MTT assay; format: functional; details: HCT-116, 48 h; procedure, shortened: as §1
Histone deacetylase 8 = target: T1, Histone deacetylase 8 (Homo sapiens, UniProt Q9BY41); assay: Inhibition of full length C-terminal his-tagged human recombinant HDAC8 ([…]) expressed in baculovirus in Sf9 insect cells using Ac-Leu-Gly-Lys (Tfa)-AMC as substrate pretreated for 5 mins followed by substrate addition and measured after 30 mins
T1 sequence (Q9BY41 whole entry): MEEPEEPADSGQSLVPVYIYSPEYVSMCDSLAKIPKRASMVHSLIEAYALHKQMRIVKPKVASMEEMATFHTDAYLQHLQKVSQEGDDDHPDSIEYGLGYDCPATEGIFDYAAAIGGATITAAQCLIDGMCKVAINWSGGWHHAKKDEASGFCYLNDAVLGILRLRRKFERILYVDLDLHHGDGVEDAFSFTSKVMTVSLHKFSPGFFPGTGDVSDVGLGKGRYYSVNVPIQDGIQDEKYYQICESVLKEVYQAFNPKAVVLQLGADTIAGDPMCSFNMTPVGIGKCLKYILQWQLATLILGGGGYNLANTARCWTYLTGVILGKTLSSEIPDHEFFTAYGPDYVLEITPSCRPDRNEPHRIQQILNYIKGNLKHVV

[2] = Antiproliferative activity against human YCC-11 cells assessed as inhibition of cell viability; format: functional, cell-based
[3] = target: T2, Protein deacetylase HDAC6 (Homo sapiens) (UniProt Q9UBN7); assay: Inhibition of recombinant HDAC6 (unknown origin) at 1 uM relative to control
T2 sequence (whole entry): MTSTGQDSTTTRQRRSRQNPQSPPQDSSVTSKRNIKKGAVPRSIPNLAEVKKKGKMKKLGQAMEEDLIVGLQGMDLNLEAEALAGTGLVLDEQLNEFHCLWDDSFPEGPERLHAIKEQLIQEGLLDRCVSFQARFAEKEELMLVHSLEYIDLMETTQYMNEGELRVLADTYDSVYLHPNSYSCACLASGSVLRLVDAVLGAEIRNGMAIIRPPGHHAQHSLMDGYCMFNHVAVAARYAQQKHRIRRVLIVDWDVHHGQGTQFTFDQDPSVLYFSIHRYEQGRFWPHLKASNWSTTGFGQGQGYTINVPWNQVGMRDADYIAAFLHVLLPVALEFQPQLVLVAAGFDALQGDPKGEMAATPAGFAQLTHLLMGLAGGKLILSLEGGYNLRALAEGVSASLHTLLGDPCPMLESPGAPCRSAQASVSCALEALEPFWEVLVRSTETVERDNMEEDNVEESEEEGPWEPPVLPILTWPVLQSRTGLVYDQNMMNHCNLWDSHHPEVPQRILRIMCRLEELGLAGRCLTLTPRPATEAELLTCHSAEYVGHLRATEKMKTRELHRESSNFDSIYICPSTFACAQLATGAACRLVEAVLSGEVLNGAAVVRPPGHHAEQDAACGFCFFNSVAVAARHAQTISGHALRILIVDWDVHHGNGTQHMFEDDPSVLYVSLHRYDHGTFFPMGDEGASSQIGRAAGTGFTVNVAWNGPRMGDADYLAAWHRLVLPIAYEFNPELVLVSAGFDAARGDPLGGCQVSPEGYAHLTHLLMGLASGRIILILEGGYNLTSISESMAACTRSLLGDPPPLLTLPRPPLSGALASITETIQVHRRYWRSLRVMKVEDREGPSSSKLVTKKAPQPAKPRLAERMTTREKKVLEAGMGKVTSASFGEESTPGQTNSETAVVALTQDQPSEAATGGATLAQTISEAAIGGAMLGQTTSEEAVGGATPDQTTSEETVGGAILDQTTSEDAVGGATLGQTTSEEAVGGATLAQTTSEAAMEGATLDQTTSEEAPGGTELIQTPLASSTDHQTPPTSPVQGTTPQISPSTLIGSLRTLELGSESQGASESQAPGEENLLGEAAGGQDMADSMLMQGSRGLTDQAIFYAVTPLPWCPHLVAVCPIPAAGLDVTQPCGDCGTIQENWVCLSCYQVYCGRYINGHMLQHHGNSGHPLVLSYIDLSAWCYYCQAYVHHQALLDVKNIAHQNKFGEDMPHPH
Procedure, shortened: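 Single-point test at 1 μM against recombinant HDAC6 (15 ng/well) in 25 mM Tris pH 8.0, 1 mM MgCl₂, 0.1 mg/mL BSA, 137 mM NaCl, 2.7 mM KCl. Compound preincubated 5 min at room temperature, then Ac-Leu-Gly-Lys(Ac)-AMC 10 μM, 30 min at 37 °C. Trypsin/TSA developer 30 min. Fluorescence read at ex 350−360/em 450−460 nm.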

Jurkat = assay: Antiproliferative activity against human Jurkat cells assessed as inhibition of cell viability measured for 48 hrs by microplate reader based CCK-8 assay; format: functional
A549 = assay: Antiproliferative activity against human A549 cells assessed as inhibition of cell viability measured for 48 hrs by microplate reader based CCK-8 assay; format: functional; details: A549, 48 h
[4] = target: T3, Protein deacetylase HDAC6 (Homo sapiens, UniProt Q9UBN7); assay: Inhibition of full length N-terminal GST-tagged human recombinant HDAC6 (1 to 1215 residues) expressed in Baculovirus infected Sf9 cells using Ac-Leu-Gly-Lys (Ac)-AMC as substrate pretreated for 5 mins followed by substrate addition and measured after 30 mins
T3 sequence (Q9UBN7 whole entry): T2 sequence (whole entry)
Procedure, shortened: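 HDAC6 at 15 ng/well in Tris buffer pH 8.0 with MgCl2, BSA, NaCl and KCl. Ten 3-fold dilutions preincubated 5 min at room temperature, then 10 μM Ac-Leu-Gly-Lys(Ac)-AMC for 30 min at 37 °C. IC50 by normalized dose–response nonlinear fit; performed at least three times.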

Histone deacetylase 7 = target: T4, Histone deacetylase 7 (Homo sapiens, UniProt Q8WUI4); assay: Inhibition of full length N-terminal GST-tagged human recombinant HDAC7 (501 to 952 residues) expressed in Baculovirus system using Ac-Leu-Gly-Lys (Ac)-AMC as substrate pretreated for 5 mins followed by substrate addition and measured after 30 mins
T4 sequence (Q8WUI4 whole entry): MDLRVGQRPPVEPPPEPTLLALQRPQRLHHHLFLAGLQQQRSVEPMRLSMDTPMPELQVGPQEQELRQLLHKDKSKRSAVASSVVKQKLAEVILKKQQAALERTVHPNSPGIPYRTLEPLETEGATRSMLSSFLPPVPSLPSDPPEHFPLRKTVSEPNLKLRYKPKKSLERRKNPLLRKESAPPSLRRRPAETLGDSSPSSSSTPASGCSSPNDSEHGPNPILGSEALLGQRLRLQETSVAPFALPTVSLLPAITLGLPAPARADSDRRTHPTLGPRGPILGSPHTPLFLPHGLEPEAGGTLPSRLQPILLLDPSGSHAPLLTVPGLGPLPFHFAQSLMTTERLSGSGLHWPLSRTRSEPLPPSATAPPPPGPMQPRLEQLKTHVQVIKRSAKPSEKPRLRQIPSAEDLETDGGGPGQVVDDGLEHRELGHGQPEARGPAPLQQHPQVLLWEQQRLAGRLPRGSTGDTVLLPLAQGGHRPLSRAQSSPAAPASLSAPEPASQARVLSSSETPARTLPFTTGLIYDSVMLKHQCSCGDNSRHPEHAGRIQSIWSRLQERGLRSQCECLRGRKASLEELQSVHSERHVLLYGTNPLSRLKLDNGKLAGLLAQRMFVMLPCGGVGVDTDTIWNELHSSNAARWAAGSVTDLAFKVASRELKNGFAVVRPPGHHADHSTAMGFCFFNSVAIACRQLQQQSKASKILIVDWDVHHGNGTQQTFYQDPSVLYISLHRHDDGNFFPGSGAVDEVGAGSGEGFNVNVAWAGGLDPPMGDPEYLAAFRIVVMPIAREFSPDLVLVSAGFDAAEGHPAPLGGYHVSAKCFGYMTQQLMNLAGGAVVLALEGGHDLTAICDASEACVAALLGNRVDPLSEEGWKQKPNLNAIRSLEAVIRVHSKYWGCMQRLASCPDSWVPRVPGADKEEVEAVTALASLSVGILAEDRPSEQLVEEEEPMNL

Chain of Tubulin (Sus scrofa) (P02550 whole entry, looked up): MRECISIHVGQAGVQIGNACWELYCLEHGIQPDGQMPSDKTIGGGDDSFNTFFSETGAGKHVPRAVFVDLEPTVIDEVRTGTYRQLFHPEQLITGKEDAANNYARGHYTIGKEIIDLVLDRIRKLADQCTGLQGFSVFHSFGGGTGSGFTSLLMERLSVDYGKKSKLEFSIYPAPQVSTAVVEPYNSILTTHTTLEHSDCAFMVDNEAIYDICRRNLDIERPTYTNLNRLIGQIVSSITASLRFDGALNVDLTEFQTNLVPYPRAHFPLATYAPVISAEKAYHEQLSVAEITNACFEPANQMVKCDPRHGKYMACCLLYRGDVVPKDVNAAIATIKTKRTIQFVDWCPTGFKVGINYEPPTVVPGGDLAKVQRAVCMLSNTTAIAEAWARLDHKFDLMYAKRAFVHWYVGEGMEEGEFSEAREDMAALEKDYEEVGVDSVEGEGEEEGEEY
Chain of Tubulin (Sus scrofa) (P02554 whole entry, looked up): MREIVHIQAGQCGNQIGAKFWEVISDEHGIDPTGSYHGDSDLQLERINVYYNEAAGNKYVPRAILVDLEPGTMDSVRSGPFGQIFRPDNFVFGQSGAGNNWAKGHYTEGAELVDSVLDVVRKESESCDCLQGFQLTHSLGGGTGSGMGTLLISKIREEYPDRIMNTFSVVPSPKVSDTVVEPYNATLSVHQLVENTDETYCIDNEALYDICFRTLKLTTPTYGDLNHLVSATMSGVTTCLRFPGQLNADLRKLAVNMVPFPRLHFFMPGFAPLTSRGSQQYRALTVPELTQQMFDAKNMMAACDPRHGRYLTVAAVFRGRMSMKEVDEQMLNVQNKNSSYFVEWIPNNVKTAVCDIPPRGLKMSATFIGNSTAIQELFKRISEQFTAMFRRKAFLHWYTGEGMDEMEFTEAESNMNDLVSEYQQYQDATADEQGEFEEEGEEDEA
Chain of Histone deacetylase 1 (Q13547 whole entry, the tested form may be a part): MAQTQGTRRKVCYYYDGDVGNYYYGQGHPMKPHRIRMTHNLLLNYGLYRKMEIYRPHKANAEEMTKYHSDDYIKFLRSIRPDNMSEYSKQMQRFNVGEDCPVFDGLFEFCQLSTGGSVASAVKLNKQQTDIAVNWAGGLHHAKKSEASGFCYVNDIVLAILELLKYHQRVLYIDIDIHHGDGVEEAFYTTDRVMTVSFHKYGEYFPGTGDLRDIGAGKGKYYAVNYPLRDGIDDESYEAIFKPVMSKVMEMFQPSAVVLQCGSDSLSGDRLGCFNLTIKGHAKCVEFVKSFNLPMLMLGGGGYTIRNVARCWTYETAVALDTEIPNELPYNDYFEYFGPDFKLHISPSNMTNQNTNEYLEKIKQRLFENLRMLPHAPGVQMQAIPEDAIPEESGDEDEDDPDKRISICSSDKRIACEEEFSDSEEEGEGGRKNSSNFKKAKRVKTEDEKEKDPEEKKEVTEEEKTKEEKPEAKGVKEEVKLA
Chain of Histone deacetylase 3 (O15379 whole entry): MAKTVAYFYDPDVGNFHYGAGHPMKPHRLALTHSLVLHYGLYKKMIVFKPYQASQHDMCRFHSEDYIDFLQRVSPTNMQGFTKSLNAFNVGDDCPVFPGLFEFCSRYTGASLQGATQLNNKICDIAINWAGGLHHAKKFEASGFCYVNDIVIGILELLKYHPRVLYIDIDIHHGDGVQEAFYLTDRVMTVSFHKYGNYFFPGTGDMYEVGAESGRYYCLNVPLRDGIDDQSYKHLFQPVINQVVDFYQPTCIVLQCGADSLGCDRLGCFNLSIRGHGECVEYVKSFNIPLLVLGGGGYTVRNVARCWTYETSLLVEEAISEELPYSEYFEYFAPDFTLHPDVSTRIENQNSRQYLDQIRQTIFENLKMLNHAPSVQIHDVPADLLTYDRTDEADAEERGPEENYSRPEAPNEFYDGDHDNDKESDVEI

Compound	IC50 [1] [nM]	inhibition (Tubulin (Sus scrofa)) [%]	IC50 (B16-F10) [nM]	IC50 (Histone deacetylase 1) [nM]	IC50 (Histone deacetylase 3) [nM]	IC50 (HCT-116) [nM]	IC50 (Histone deacetylase 8) [nM]	IC50 [2] [nM]	inhibition [3] [%]	IC50 (Jurkat) [nM]	IC50 (A549) [nM]	IC50 [4] [nM]	IC50 (Histone deacetylase 7) [nM]
COc1cc(C(=O)c2csc(-c3ccc(OCCCC(=O)NO)cc3)n2)cc(OC)c1OC	1280	39	3830	6270	9560	100	8840	920	> 50	530	1930	1150	
COc1cc(C(=O)c2csc(-c3ccc(NC(=O)CCCCCCC(=O)Nc4ccccc4N)cc3)n2)cc(OC)c1OC	5310		910	9880	1730	360	10200	3680		30	2100	29200	
COc1cc(C(=O)c2csc(-c3ccc(NC(=O)/C=C/C(=O)Nc4ccccc4N)cc3)n2)cc(OC)c1OC		67	3950	14400	3960	870	800			260	2980	30200	43000
COc1cc(C(=O)c2csc(-c3ccc(NC(=O)CCC(=O)NO)cc3)n2)cc(OC)c1OC			920	7360	12300	2510	5140		> 50	420	5830	1860	
COc1cc(C(=O)c2csc(-c3ccc(OCc4ccc(/C=C/C(=O)NO)cc4)cc3)n2)cc(OC)c1OC			2210	6860	8860	2780	7100		> 50	480	> 10000	2070	
COc1cc(C(=O)c2csc(-c3ccc(NC(=O)CCCCC(=O)NO)cc3)n2)cc(OC)c1OC			> 10000	16600	13100	770	3280		> 50	60	> 10000	2550	
COc1cc(C(=O)c2csc(-c3ccc(OCc4ccc(C(=O)NO)cc4)cc3)n2)cc(OC)c1OC			2770	7190	12600	2550	7980		> 50	380	10000	1980	
COc1cc(C(=O)c2csc(-c3ccc(/C=C/C(=O)NO)cc3)n2)cc(OC)c1OC	6140	47	1380	8490	19100	100	2710	4090	> 50	20	750	1590	
